According to ChEMBL document CHEMBL4196137, “Abyssomicin Monomers and Dimers from the Marine-Derived Streptomyces koyangensis SCSIO 5802” (J Nat Prod, 2018):
Converted amounts (≈) assume the structure as drawn.

Assays:
Herpesviridae sp. = assay: Antiviral activity against Herpes simplex virus assessed as inhibition of viral replication at 10 uM relative to control; format: functional
Staphylococcus aureus [1] = assay: Antimicrobial activity against methicillin-resistant Staphylococcus aureus isolate shhs-A1 by two-fold serial dilution method; format: functional
How it was run: (§1)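 MIC by 2-fold serial broth dilution in Mueller-Hinton broth, following CLSI standard methods; panel run alongside S. aureus ATCC 29213 and E. faecalis ATCC 29212.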

Staphylococcus aureus [2] = assay: Antimicrobial activity against methicillin-resistant Staphylococcus aureus isolate 699 by two-fold serial dilution method; format: functional; how it was run: as §1
Staphylococcus aureus [3] = assay: Antimicrobial activity against methicillin-resistant Staphylococcus aureus isolate 1862 by two-fold serial dilution method; format: functional; how it was run: as §1
Staphylococcus aureus [4] = assay: Antimicrobial activity against Staphylococcus aureus ATCC 29213 by two-fold serial dilution method; format: functional
How it was run: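 MIC measured by 2-fold serial broth dilution in Mueller-Hinton broth, following CLSI standard methods.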

Enterococcus faecalis = assay: Antimicrobial activity against Enterococcus faecalis ATCC 29212 by two-fold serial dilution method; format: functional; how it was run: as §1
[5] = tested on: Vesicular stomatitis virus; assay: Antiviral activity against Vesicular stomatitis virus infected in African green monkey Vero cells after 16 hrs by fluorescence microscopy; format: functional, organism-based

| Compound | inhibition at 10 µM (Herpesviridae sp.) [%] | MIC (Staphylococcus aureus [1]) [µg/mL] | MIC (Staphylococcus aureus [2]) [µg/mL] | MIC (Staphylococcus aureus [3]) [µg/mL] | MIC (Staphylococcus aureus [4]) [µg/mL] | MIC (Enterococcus faecalis) [µg/mL] | IC50 [5] [µM] |
| --- | --- | --- | --- | --- | --- | --- | --- |
| C[C@H]1CC/C(O)=C2/C(=O)O[C@@]34C=C[C@]5(C1=O)[C@H](O)[C@@](C)(O[C@]235)[C@@H](C)C4 | 31 | – | – | – | – | – | – |
| C[C@H]1CC/C(O)=C2/C(=O)O[C@]34C[C@H](C)[C@]5(C)O[C@]23[C@H](C1=O)[C@@H](S[C@H]1[C@H]2[C@H](O)[C@@]3(C)O[C@@]67/C(=C(/O)CC[C@H](C)C(=O)[C@H]16)C(=O)O[C@@]27C[C@@H]3C)[C@H]4[C@@H]5O | – | 16 (≈ 22 µM) | 16 (≈ 22 µM) | 16 (≈ 22 µM) | 32 (≈ 44 µM) | 32 (≈ 44 µM) | 24 |
| C[C@H]1CCC(=O)C2=C3O[C@@]4(C)[C@@H](C)C[C@]3(OC2=O)[C@@H]([C@H](S[C@H]2[C@H]3[C@H](O)[C@@]5(C)O[C@@]67/C(=C(/O)CC[C@H](C)C(=O)[C@H]26)C(=O)O[C@@]37C[C@@H]5C)CC1=O)[C@@H]4O | – | 16 (≈ 22 µM) | 16 (≈ 22 µM) | 16 (≈ 22 µM) | 32 (≈ 44 µM) | 32 (≈ 44 µM) | 19 |
| CC1(C)S[C@@H]2[C@H](NC(=O)[C@H](N)c3ccccc3)C(=O)N2[C@H]1C(=O)O [AMPICILLIN] | – | 64 (≈ 183 µM) | 4 (≈ 11.4 µM) | 0.125 (≈ 0.358 µM) | 0.25 (≈ 0.715 µM) | 16 (≈ 45.8 µM) | – |
| CN[C@H](CC(C)C)C(=O)N[C@H]1C(=O)N[C@@H](CC(N)=O)C(=O)N[C@H]2C(=O)N[C@H]3C(=O)N[C@H](C(=O)N[C@H](C(=O)O)c4cc(O)cc(O)c4-c4cc3ccc4O)[C@H](O)c3ccc(c(Cl)c3)Oc3cc2cc(c3O[C@@H]2O[C@H](CO)[C@@H](O)[C@H](O)[C@H]2O[C@H]2C[C@](C)(N)[C@H](O)[C@H](C)O2)Oc2ccc(cc2Cl)[C@H]1O [VANCOMYCIN] | – | – | 0.125 (≈ 0.0863 µM) | 0.125 (≈ 0.0863 µM) | 0.25 (≈ 0.173 µM) | 0.25 (≈ 0.173 µM) | – |
